Measured values: ChEMBL document CHEMBL1144572, “Synthesis and biological evaluation of gamma-aminophosphonates as potent, subtype-selective sphingosine 1-phosphate receptor agonists and antagonists” (Bioorg Med Chem, 2007)
Calls of active or inactive are those of the source. No cut-off for these calls is given here.

How the values were obtained:
[1] = target: T1, Sphingosine 1-phosphate receptor 4 (Homo sapiens) (UniProt O95977); experiment: Efficacy at human S1P4 receptor expressed in HEK293T cells relative to S1P; format: functional, cell-based; conditions: HEK-293T
T1 sequence (whole entry): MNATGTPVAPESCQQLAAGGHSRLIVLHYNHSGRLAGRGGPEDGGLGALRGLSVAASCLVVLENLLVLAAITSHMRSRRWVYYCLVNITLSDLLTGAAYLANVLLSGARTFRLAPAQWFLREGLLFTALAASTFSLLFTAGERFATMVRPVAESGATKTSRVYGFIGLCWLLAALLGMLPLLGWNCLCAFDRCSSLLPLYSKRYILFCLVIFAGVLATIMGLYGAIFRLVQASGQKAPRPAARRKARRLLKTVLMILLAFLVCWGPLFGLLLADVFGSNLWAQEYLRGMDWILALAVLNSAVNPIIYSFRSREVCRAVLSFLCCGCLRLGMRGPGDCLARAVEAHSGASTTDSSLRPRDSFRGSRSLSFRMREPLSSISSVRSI
Summary of the method: (§1)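 Individual human S1P receptor subtypes co-expressed with individual G protein subunits in HEK293T cells; [γ-35S]GTP binding. Emax normalized to the maximal activation by endogenous S1P at each receptor.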

[2] = target: T2, Sphingosine 1-phosphate receptor 3 (Homo sapiens, UniProt Q99500); experiment: Efficacy at human S1P3 receptor expressed in HEK293T cells relative to S1P; format: functional, cell-based; conditions: HEK-293T; summary of the method: as §1
[3] = target: T3, Sphingosine 1-phosphate receptor 5 (Homo sapiens, UniProt Q9H228); experiment: Efficacy at human S1P5 receptor expressed in HEK293T cells relative to S1P; format: functional, cell-based; conditions: HEK-293T; summary of the method: as §1
[4] = target: T4, Sphingosine 1-phosphate receptor 4 (Homo sapiens, UniProt O95977); experiment: Activity at human S1P4 receptor expressed in HEK293T cells by [35S]GTP-gamma-S binding assay; format: functional, cell-based, HEK-293T
T4 sequence (O95977 whole entry): T1 sequence (whole entry)
Summary of the method: (§2)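 Individual human S1P receptor subtypes and individual G protein subunits forced into expression in HEK293T cells; receptor-dependent [γ-35S]GTP binding measured in vitro. EC50 in nM as the mean of at least three experiments.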

[5] = target: T5, Sphingosine 1-phosphate receptor 2 (Homo sapiens, UniProt O95136); experiment: Efficacy at human S1P2 receptor expressed in HEK293T cells relative to S1P; format: functional, cell-based; conditions: HEK-293T; summary of the method: as §1
[6] = target: T5, Sphingosine 1-phosphate receptor 2; experiment: Activity at human S1P2 receptor expressed in HEK293T cells by [35S]GTP-gamma-S binding assay; format: functional, cell-based; conditions: for Activity: HEK-293T; summary of the method: as §2
[7] = target: T2, Sphingosine 1-phosphate receptor 3; experiment: Displacement of [32P]S1P from human S1P3 receptor expressed in HEK293T cells; format: cell-based, HEK-293T
Mus musculus [8] = experiment: Effect on vascular permeability in C57BL/6 mouse assessed as capillary leakage in kidney at 25 mg/kg by Evans blue extravasation assay; format: functional, organism-based; set-up: dose 25 mg/kg
Summary of the method: (§3)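 C57BL/6 mice given compound (25 mg/kg) or vehicle (2% hydroxypropyl β-cyclodextrin) two hours before 2% Evans blue dye (20 mg/kg) via jugular vein. Tissues harvested 30 min later. Dye extracted into formamide, read spectrometrically and quantified against a standard curve. n = 4 per group, mean ± SE, compared with vehicle.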

Mus musculus [9] = experiment: Inhibition of VPC44152-evoked lymphopenia in mouse at 22 mg/kg; format: functional, organism-based; set-up: dose 22 mg/kg
[10] = target: T6, Sphingosine 1-phosphate receptor 1 (Homo sapiens, UniProt P21453); experiment: Activity at human S1P1 receptor expressed in HEK293T cells by [35S]GTP-gamma-S binding assay; format: functional, cell-based; conditions: for Activity: HEK-293T; summary of the method: as §2
[11] = target: T6, Sphingosine 1-phosphate receptor 1; experiment: Displacement of [32P]S1P from human S1P1 receptor expressed in HEK293T cells; format: cell-based, HEK-293T
[12] = target: T3, Sphingosine 1-phosphate receptor 5; experiment: Activity at human S1P5 receptor expressed in HEK293T cells by [35S]GTP-gamma-S binding assay; format: functional, cell-based, HEK-293T; summary of the method: as §2
[13] = target: T2, Sphingosine 1-phosphate receptor 3; experiment: Activity at human S1P3 receptor expressed in HEK293T cells by [35S]GTP-gamma-S binding assay; format: functional, cell-based; conditions: for Activity: HEK-293T; summary of the method: as §2
Mus musculus [14] = experiment: Effect on vascular permeability in C57BL/6 mouse assessed as capillary leakage in lung at 25 mg/kg by Evans blue extravasation assay; format: functional, organism-based; set-up: dose 25 mg/kg; summary of the method: as §3
[15] = target: T6, Sphingosine 1-phosphate receptor 1; experiment: Efficacy at human S1P1 receptor expressed in HEK293T cells relative to S1P; format: functional, cell-based; conditions: HEK-293T; summary of the method: as §1

T6 sequence (P21453 whole entry): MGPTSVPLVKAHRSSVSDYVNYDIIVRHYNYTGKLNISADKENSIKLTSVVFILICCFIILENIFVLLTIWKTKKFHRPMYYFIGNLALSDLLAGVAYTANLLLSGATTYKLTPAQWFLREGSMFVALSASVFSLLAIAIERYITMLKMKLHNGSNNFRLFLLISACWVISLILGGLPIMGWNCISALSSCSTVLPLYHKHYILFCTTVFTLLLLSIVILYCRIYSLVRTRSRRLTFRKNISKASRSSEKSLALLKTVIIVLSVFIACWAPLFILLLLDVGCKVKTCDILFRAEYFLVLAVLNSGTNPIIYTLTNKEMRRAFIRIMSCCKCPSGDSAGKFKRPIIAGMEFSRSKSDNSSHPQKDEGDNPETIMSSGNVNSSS
T3 sequence (Q9H228 whole entry): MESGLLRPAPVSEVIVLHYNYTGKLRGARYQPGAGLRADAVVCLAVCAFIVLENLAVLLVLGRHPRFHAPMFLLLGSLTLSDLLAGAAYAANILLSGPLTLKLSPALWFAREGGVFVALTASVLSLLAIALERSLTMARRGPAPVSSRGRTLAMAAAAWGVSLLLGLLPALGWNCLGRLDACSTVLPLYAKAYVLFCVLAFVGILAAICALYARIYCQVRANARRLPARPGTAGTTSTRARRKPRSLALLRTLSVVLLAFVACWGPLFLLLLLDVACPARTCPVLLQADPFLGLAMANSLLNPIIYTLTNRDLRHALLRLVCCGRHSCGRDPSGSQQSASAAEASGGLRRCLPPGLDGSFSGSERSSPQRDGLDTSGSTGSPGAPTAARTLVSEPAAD
T2 sequence (Q99500 whole entry): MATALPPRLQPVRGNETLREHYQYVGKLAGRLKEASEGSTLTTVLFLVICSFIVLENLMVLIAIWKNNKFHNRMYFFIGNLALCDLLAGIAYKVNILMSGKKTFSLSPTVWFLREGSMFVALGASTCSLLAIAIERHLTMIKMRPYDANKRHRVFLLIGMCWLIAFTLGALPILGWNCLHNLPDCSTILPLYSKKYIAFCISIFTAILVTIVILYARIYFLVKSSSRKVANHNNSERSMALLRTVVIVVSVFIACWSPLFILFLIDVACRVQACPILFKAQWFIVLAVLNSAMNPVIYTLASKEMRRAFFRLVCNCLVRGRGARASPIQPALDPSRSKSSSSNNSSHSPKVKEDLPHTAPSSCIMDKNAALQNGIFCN
T5 sequence (O95136 whole entry): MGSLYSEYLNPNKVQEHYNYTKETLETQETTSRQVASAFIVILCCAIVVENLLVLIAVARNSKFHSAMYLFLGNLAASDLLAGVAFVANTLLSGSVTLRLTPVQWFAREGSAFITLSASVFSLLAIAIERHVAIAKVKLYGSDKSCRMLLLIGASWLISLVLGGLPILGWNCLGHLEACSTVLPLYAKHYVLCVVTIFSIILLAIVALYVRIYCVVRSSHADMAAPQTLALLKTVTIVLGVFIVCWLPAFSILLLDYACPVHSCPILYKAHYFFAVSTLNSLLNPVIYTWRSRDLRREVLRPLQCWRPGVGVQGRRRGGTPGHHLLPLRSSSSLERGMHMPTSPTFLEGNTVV

Row | Structure (SMILES) | ECmax [1] | ECmax [2] | ECmax [3] | EC50 [4] | ECmax [5] | Activity [6] | Ki [7] | Activity (Mus musculus [8]) | Activity (Mus musculus [9]) | Activity [10] | Ki [11] | EC50 [12] | Activity [13] | Activity (Mus musculus [14]) | EC50 [10] | EC50 [13] | Activity ([12]; HEK-293T) | EC50 [6] | Activity [15]
1 | CCCCCCCCc1ccc(CCC(N)(CO)COP(=O)(O)O)cc1 (stereo not drawn) | 0.9 | 0.5 | 0.56 | 4 nM | 0 | inactive |  |  |  |  |  |  |  |  |  |  |  |  | 
2 | CCCCCCCCc1cccc(NC(=O)[C@H](N)CCP(=O)(O)O)c1 | 1.42 | 0 | 0.73 | 6100 nM | 0 | inactive | 300 nM | Active | Active | inactive | 30 nM | 33 nM | inactive | Active |  |  |  |  | 
3 | CCCCCCCCc1cccc(NC[C@H](N)CCP(=O)(O)O)c1 | 1.18 | 0 | 0.61 | 340 nM | 0 | inactive |  |  |  |  |  | 41 nM | inactive |  | 30 nM |  |  |  | 
4 | CCCCCCCCc1ccc(NC(=O)[C@H](N)CCP(=O)(O)O)cc1 | 0.8 | 0.38 | 0.64 | 2300 nM | 0 | inactive |  |  |  |  |  | 76 nM |  |  | 27 nM | 270 nM |  |  | 
5 | CCCCCCCCc1ccc(OC[C@@H](O)CCP(=O)(O)O)cc1 | 0.45 | 0 | 0 | 440000 nM | 0 | inactive |  |  |  |  |  |  | inactive |  | 33 nM |  | inactive |  | 
6 | CCCCCCCCc1cccc(NC(=O)[C@@H](N)CCP(=O)(O)O)c1 |  | 0 |  |  | 0 | inactive |  |  |  | inactive |  |  | inactive |  |  |  |  |  | 
7 | CCCCCCCCc1ccc(OC[C@@H](N)CCP(=O)(O)O)cc1 | 0.71 | 0 | 0.41 | 147 nM | 0 | inactive |  |  |  |  |  | 31 nM | inactive |  | 68 nM |  |  |  | 
8 | CCCCCCCCCCc1ccc(NC(=O)[C@H](N)CC(F)P(=O)(O)O)cc1 (stereo partly drawn) |  | 0.96 |  |  | 0.47 |  |  |  |  |  |  |  |  |  | 2.1 nM | 23 nM |  | 490 nM | 
9 | CCCCCCCCCCc1ccc(NC(=O)[C@H](N)CCP(=O)(O)O)cc1 | 0.67 | 0.88 | 0.77 | 230 nM | 0.5 |  |  |  |  |  |  | 30 nM |  |  | 3.6 nM | 43 nM |  | 270 nM | 
10 | CCCCCCCCc1ccc(NC(=O)[C@@H](N)CCP(=O)(O)O)cc1 |  | 0.3 |  |  | 0 | inactive |  |  |  |  |  |  |  |  | 1200 nM | 15000 nM |  |  | inactive
11 | CCCCCCCCc1ccc(OC[C@H](N)CCP(=O)(O)O)cc1 | 0.9 | 0.53 | 0.5 | 150 nM | 0.5 |  |  |  |  |  |  | 47 nM |  |  | 140 nM | 100 nM |  | 530 nM | 
12 | CCCCCCCc1cccc(NC(=O)[C@H](N)CCP(=O)(O)O)c1 |  | 0 |  |  |  |  |  |  |  | inactive |  |  | inactive |  |  |  |  |  | 
